Experimental data as given in ChEMBL document CHEMBL1139333, “Search for new pharmacophores for antimalarial activity. Part I: synthesis and antimalarial activity of new 2-methyl-6-ureido-4-quinolinamides” (Bioorg Med Chem, 2009).
≈ marks a conversion by molar mass, not a printed value.

test system: Plasmodium falciparum; test: Antimalarial activity against chloroquine-sensitive Plasmodium falciparum 3D7 infected erythrocytes after 72 hrs by MSF assay; details: 3D7, 72 h

Row | Compound | IC50
1 | Cc1cc(NC(=O)c2cccc(Cl)c2)c2cc(NC(=O)Nc3ccc(Cl)cc3)ccc2n1 | 0.0144 µg/mL (≈ 0.0309 µM)
2 | Cc1cc(NC(=O)CN2CCN(C)CC2)c2cc(NC(=O)Nc3cc(Cl)cc(Cl)c3)ccc2n1 | 0.0004 µg/mL (≈ 0.000798 µM)

test system: Pseudomonas aeruginosa; test: Antibacterial activity against Pseudomonas aeruginosa after 24 hrs by NCCLS method; format: functional; details: not given
Summary of the method: (§1)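 Bacteria grown on nutrient agar at 37 °C for 24 h, then suspended in normal saline with 0.05% Tween 20 at about […] cells/mL (0.5 McFarland). MIC by NCCLS broth microdilution in Mueller Hinton broth with twofold serial dilutions. Compounds were dissolved in DMSO at 1 mg/mL (stock). Growth, drug and blank controls were included.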

Row | Compound | MIC
3 | GENTAMICIN | 6.25 µg/mL
4 | Cc1cc(NC(=O)CN2CCN(C)CC2)c2cc(NC(=O)Nc3ccc(Br)cc3)ccc2n1 | 1.56 µg/mL (≈ 3.05 µM)
5 | Cc1cc(NC(=O)c2cccc(Cl)c2)c2cc(NC(=O)Nc3ccc(Cl)cc3)ccc2n1 | 1.56 µg/mL (≈ 3.35 µM)
6 | Cc1cc(NC(=O)c2ccccc2)c2cc(NC(=O)Nc3cc(Cl)cc(Cl)c3)ccc2n1 | 12.5 µg/mL (≈ 26.9 µM)

test system: Staphylococcus aureus; test: Antibacterial activity against Staphylococcus aureus after 24 hrs by NCCLS method; format: functional; details: not given
Summary of the method: as §1

Row | Compound | MIC
7 | GENTAMICIN | 6.25 µg/mL
8 | Cc1cc(NC(=O)c2cccc(Cl)c2)c2cc(NC(=O)Nc3ccc(Cl)cc3)ccc2n1 | 3.12 µg/mL (≈ 6.7 µM)
9 | CCN1CCN(CC(=O)Nc2cc(C)nc3ccc(NC(=O)Nc4cc(Cl)cc(Cl)c4)cc23)CC1 | 3.12 µg/mL (≈ 6.05 µM)
10 | CCN1CCN(CC(=O)Nc2cc(C)nc3ccc(NC(=O)Nc4ccc(Cl)c(Cl)c4)cc23)CC1 | 6.25 µg/mL (≈ 12.1 µM)

test system: Plasmodium yoelii; test: Antimalarial activity as parasitaemia after 28 days against chloroquine-resistant Plasmodium yoelii N67 infected Swiss mice (Mus musculus) at 50 mg/kg peroral dose over 7 days; format: functional; details: route oral

Row | Compound | Activity
11 | Cc1cc(NC(=O)CN2CCN(C)CC2)c2cc(NC(=O)Nc3cc(Cl)cc(Cl)c3)ccc2n1 | 15.5%

test system: Klebsiella pneumoniae; test: Antibacterial activity against Klebsiella pneumoniae after 24 hrs by NCCLS method; format: functional; details: not given
Summary of the method: as §1

Row | Compound | MIC
12 | GENTAMICIN | 25 µg/mL
13 | Cc1cc(NC(=O)CN2CCN(C)CC2)c2cc(NC(=O)Nc3ccc(Br)cc3)ccc2n1 | 6.25 µg/mL (≈ 12.2 µM)
14 | Cc1cc(NC(=O)c2cccc(Cl)c2)c2cc(NC(=O)Nc3ccc(Cl)cc3)ccc2n1 | 6.25 µg/mL (≈ 13.4 µM)
15 | CCN1CCN(CC(=O)Nc2cc(C)nc3ccc(NC(=O)Nc4cc(Cl)cc(Cl)c4)cc23)CC1 | 6.25 µg/mL (≈ 12.1 µM)
16 | CCN1CCN(CC(=O)Nc2cc(C)nc3ccc(NC(=O)Nc4ccc(Cl)c(Cl)c4)cc23)CC1 | 12.5 µg/mL (≈ 24.3 µM)
17 | Cc1cc(NC(=O)c2ccccc2)c2cc(NC(=O)Nc3cc(Cl)cc(Cl)c3)ccc2n1 | 0.04 µg/mL (≈ 0.086 µM)

test system: Enterococcus faecalis; test: Antibacterial activity against Streptococcus faecalis after 24 hrs by NCCLS method; format: functional; details: not given
Summary of the method: as §1

Row | Compound | MIC
18 | GENTAMICIN | 3.12 µg/mL
19 | Cc1cc(NC(=O)CN2CCN(C)CC2)c2cc(NC(=O)Nc3ccc(Br)cc3)ccc2n1 | 6.25 µg/mL (≈ 12.2 µM)
20 | Cc1cc(NC(=O)c2cccc(Cl)c2)c2cc(NC(=O)Nc3ccc(Cl)cc3)ccc2n1 | 12.5 µg/mL (≈ 26.9 µM)
21 | Cc1cc(NC(=O)c2ccccc2)c2cc(NC(=O)Nc3cc(Cl)cc(Cl)c3)ccc2n1 | 0.01 µg/mL (≈ 0.0215 µM)
22 | Cc1cc(NC(=O)CN2CCN(C)CC2)c2cc(NC(=O)Nc3cc(Cl)cc(Cl)c3)ccc2n1 | 3.12 µg/mL (≈ 6.23 µM)

test system: Plasmodium yoelii; test: Antimalarial activity as parasitaemia after 28 days against chloroquine-resistant Plasmodium yoelii N67 infected Swiss mice (Mus musculus) at 50 mg/kg peroral dose over 4 days; format: functional; details: route oral
Summary of the method: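 Swiss mice (25 g, either sex, n=5) infected on day 0 with 1 × 10⁶ P. yoelii N67 chloroquine-resistant parasitized cells. Test compounds were given orally as an aqueous suspension at 50 mg/kg from day 0 to 3; vehicle controls were run alongside. Parasitaemia was counted on tail-vein thin smears on days 4, 7, 14, 21 and 28, or until death.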

Row | Compound | Activity
23 | Cc1cc(NC(=O)CN2CCN(C)CC2)c2cc(NC(=O)Nc3cc(Cl)cc(Cl)c3)ccc2n1 | 4.78%

test system: Escherichia coli; test: Antibacterial activity against Escherichia coli after 24 hrs by NCCLS method; format: functional; details: not given
Summary of the method: as §1

Row | Compound | MIC
24 | Cc1cc(NC(=O)CN2CCN(C)CC2)c2cc(NC(=O)Nc3ccc(Br)cc3)ccc2n1 | 6.25 µg/mL (≈ 12.2 µM)
25 | Cc1cc(NC(=O)c2cccc(Cl)c2)c2cc(NC(=O)Nc3ccc(Cl)cc3)ccc2n1 | 12.5 µg/mL (≈ 26.9 µM)
26 | CCN1CCN(CC(=O)Nc2cc(C)nc3ccc(NC(=O)Nc4cc(Cl)cc(Cl)c4)cc23)CC1 | 12.5 µg/mL (≈ 24.3 µM)
27 | Cc1cc(NC(=O)c2ccccc2)c2cc(NC(=O)Nc3cc(Cl)cc(Cl)c3)ccc2n1 | 0.0025 µg/mL (≈ 0.00537 µM)
28 | Cc1cc(NC(=O)CN2CCN(C)CC2)c2cc(NC(=O)Nc3cc(Cl)cc(Cl)c3)ccc2n1 | 1.56 µg/mL (≈ 3.11 µM)

test system: Plasmodium falciparum; test: Antimalarial effect as schizonticidal activity against chloroquine-sensitive Plasmodium falciparum 3D7 after 40 hrs; details: 3D7, 40 h

Row | Compound | MIC
29 | Cc1cc(NC(=O)CN2CCN(C)CC2)c2cc(NC(=O)Nc3ccc(Br)cc3)ccc2n1 | 1 µg/mL (≈ 1.96 µM)
30 | Cc1cc(NC(=O)c2cccc(Cl)c2)c2cc(NC(=O)Nc3ccc(Cl)cc3)ccc2n1 | 1 µg/mL (≈ 2.15 µM)
31 | CCN1CCN(CC(=O)Nc2cc(C)nc3ccc(NC(=O)Nc4cc(Cl)cc(Cl)c4)cc23)CC1 | 0.5 µg/mL (≈ 0.97 µM)
32 | CCN1CCN(CC(=O)Nc2cc(C)nc3ccc(NC(=O)Nc4ccc(Cl)c(Cl)c4)cc23)CC1 | 0.5 µg/mL (≈ 0.97 µM)
33 | Cc1cc(NC(=O)c2ccccc2)c2cc(NC(=O)Nc3cc(Cl)cc(Cl)c3)ccc2n1 | 2 µg/mL (≈ 4.3 µM)
34 | Cc1cc(NC(=O)CN2CCN(C)CC2)c2cc(NC(=O)Nc3cc(Cl)cc(Cl)c3)ccc2n1 | 0.25 µg/mL (≈ 0.499 µM)

test system: not listed separately; test: Selectivity index, ratio of CC50 for african green monkey (Cercopithecus aethiops) Vero cells to IC50 for Plasmodium falciparum 3D7; format: functional; details: not given

Row | Compound | Selectivity Index
35 | Cc1cc(NC(=O)CN2CCN(C)CC2)c2cc(NC(=O)Nc3cc(Cl)cc(Cl)c3)ccc2n1 | 4404.8
